This note sets out measurements from the RNAGym collection of RNA variant scans (doi:10.1126/science.aae0568).

B1: tRNA (parent)
chain: GUUCCGUUGGCGUAAUGGUAACGCGUCUCCCUCCUAAGGAGAAGACUGCGGGUUCGAGUCCCGUACGGAACG

Variants at the floor of the assay were thinned out.

Variants of B1 are the subject of the data set. The data set is described as follows: yeast fitness relative to wild type (ratio to wild type); higher = fitter; tRNA-Arg(CCU), competitive growth, 37 C, YPD. Put shortly: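 Genotype frequency changes were the basis for Darwinian fitness relative to wild type. The frequencies came from 100-nucleotide paired-end sequencing of gene amplicons from the start population and each end population of pooled yeast strains with tRNA-Arg(CCU) gene variants at the native locus. Competition ran in YPD at 37°C for 24 hours in six replicates, genotypes needed ≥ 100 starting reads, and estimates < 0.5 were set to 0.5.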
As for C5A G17A C66U, the yeast fitness is 0.587.
In the case of C5A A40G C66U it was 0.549.
In the case of C5A A42G G63C it was 0.59; in that of C5G A15U U28C, not above 0.5.
Take C5A U19G: the yeast fitness came out at 0.731.
As to C5A A40C C46U G52C, the yeast fitness turned out to be 0.547.
Turning to C5G A20U A57U, the yeast fitness is not above 0.5.
In the case of C5A C33G C34U it was not above 0.5; in that of C5A G18C A45C G68A A70G, not above 0.5; in that of C5G A14U U16C G18C U32A G58A, 0.542.
Next, C5G A21G C24U G68A: 0.71; C5A U16A U35C A45G G50A: not above 0.5.
For C5A U28G A42U, the yeast fitness is not above 0.5.
Turning to C5A U8C A14G A21G A45C G56C, the yeast fitness is not above 0.5.
In the case of C5G A15G C24G U32A C34G G68A A69U A70U it was 0.516.
Next, C4U G17C C49G G50C: 0.652; C5A A15G C24U C29U C30G U35G: not above 0.5; C5A C11G G48C: not above 0.5.
Consider C5A A65C, for which the yeast fitness was found to be 0.839.
Next, C5A A40U G67C: 0.627.
Next, C5G A15U C29G: not above 0.5.
In the case of C4U U16C A36U C49U G58C C66U it was not above 0.5.
Take C5A C27U C31G A43C C49G G52C U59A: the yeast fitness is not above 0.5.
In the case of C5A G41A C55A it was not above 0.5; in that of C4U U13A A14U C29U A37G, 0.581.
Take C4U U19A G44C U53G: the yeast fitness was not above 0.5.
In the case of C5A U28C U35C C66U it was not above 0.5; in that of C5A G18A G25A C31U U47C C61U, not above 0.5.
In the case of C5A C22G C27G A36U A40C A57U C66U it was not above 0.5; in that of C5G A20G A40G G44A C46G C60G C61U G63A, not above 0.5; in that of C5A G25A C33G C46A C66A, not above 0.5.
In the case of C5A U19G A43U it was 0.656; in that of C5A U16G A69C, 0.69.
Regarding C5G A20G A36C A70C, the yeast fitness was not above 0.5.
Next, C5A U59A A69G: not above 0.5; C4U G18C A57C: 0.639; C5G A21C A45G A57G G68A: not above 0.5.
C5A C22U U35C C49U C66U: the yeast fitness was not above 0.5.
Next, C5A A70G: 0.922; C5G A15G C24G U32A C34G U64C G68A A69U A70U: not above 0.5; C5A A14U U53A U59G: 0.597.
Next, C5A G39A G44A C62G C66G: not above 0.5; C4U G50C G51C G56A: not above 0.5; C5A G23C A65G: 0.532.
Next, C4U G44A A69C: 0.568.
As to C5A G48A C49G, the yeast fitness was found to be 0.682.
Consider C5A U16G A21C C24U C30A U59G, for which the yeast fitness was not above 0.5.
Turning to C5A G25A U28C C31U A40C A42G, the yeast fitness is not above 0.5.
Next, C5A C60G C66U G67A: not above 0.5; C4U G12C U26G C55U A69C: 0.504.
Next, C5A G17A A36G: not above 0.5; C4U U7A A37C A40C G51A C55A G58A: not above 0.5; C4U G10C G48C C62A: not above 0.5.
Next, C4U G23C A36C: 0.597; C5A C24U A37G A40G A42U C49U: not above 0.5; C5A G39A U47A G68C: not above 0.5.
Turning to C5G A21G G44A, the yeast fitness is 0.59.
Next, C4U G12A C31A A42U: not above 0.5; C5A C11G A21U: 0.505.
In the case of C5A C11A A42U U53A it was 0.616.
In the case of C4U G12A it was 1.11; in that of C5A A14G C31A C55A C61A G63A, 0.536.
In the case of C4U G12A G67A, the yeast fitness is 0.674.
In the case of C5G A14U G18A A21U A42G C62U A65C it was not above 0.5; in that of C4U G17A A57U, not above 0.5.
In the case of C5A G9A G10A A20G it was not above 0.5; in that of C5A A36G G44A U47C A70U, not above 0.5; in that of C5A G52C C66U, not above 0.5.
As for C5A A45U C55U G56A U59A C66G, the yeast fitness is not above 0.5.
On to C5A C30U A40U, for which the yeast fitness is 0.621.
Next, C5A A21U C24U C27G A70G: not above 0.5; C5A A36G C66U: 0.655.
With C5G A20C, the yeast fitness worked out at 0.813.
In the case of C4U U26C G44A G52A C66U it was not above 0.5; in that of C5A A37U C66U, not above 0.5; in that of C5A C24G U26A C29G U32A G48A C66G G67U, not above 0.5.
In the case of C5A U19A A65C it was 0.538.
Consider C5A C33G, for which the yeast fitness was 0.698.
C4U G10A U28A A70U: the yeast fitness is not above 0.5.
Next, C4U G52A G63C: 0.595; C5A C60U A70G: not above 0.5.
For C5A C22U G39A A45C, the yeast fitness was not above 0.5.
In the case of C5A C62G C66A it was not above 0.5; in that of C5A C24G U26A C29G U32A A65U, not above 0.5.
In the case of C5A C27G U47C A70U it was 0.578; in that of C5A C33A G39C G51C C62U A69C, not above 0.5; in that of C4U G10C U47C U59A A69U, not above 0.5.
Next, C5G A14U G18A A21U A42G G56C: not above 0.5.
For C4U G25A G67C, the yeast fitness was determined as 0.58.
As for C4U U7A G39C, the yeast fitness was not above 0.5.
Next, C4U G10C A14C C27G: 0.546; C5A U16A A45G G50A G56A: not above 0.5; C5A A57U G68U A70G: 0.541.
Next, C4U U8C A36G A40C G44C: not above 0.5; C5A C30U G52A: not above 0.5.
In the case of C5G A14U C27U A42U A43U U47C it was not above 0.5.
For C5A A14U C27U C49G A57G, the yeast fitness was not above 0.5.
Regarding C5A G6A U7A A43U G44A C46A, the yeast fitness was 0.691.
Turning to C4U U8A U32G U35A C62U A69C, the yeast fitness is not above 0.5.
As for C5A A20G G41C A65U, the yeast fitness is not above 0.5.
In the case of C5A C29G C61A it was not above 0.5; in that of C5A A21C C24A G50C, not above 0.5; in that of C4U G12C A20G U47A C49U A57U C61A G68A, not above 0.5.
Next, C4U U7C G23A A40U A42C C60A: not above 0.5; C5A A20G C29A G51C G67C: not above 0.5.
Next, C5G A15U U53A: not above 0.5; C5A G52A G56A G58C: not above 0.5.
As to C5A A69U A70C, the yeast fitness is 0.768.
In the case of C5A U16G A20G C29G it was 0.601; in that of C5A G50A G68C, not above 0.5.
In the case of C5A C31G U47A it was 0.745; in that of C5G A20G A37G C46G A57C, not above 0.5.
Next, C5A U8A U16G A20U A36G C60G: not above 0.5; C5A U16A A21G C27G C46U: not above 0.5; C4U U32A: 0.712.
As to C4U U53G, the yeast fitness is 0.558.
In the case of C5A G17A A43U C55U it was not above 0.5; in that of C4U U26A A45C, 0.53; in that of C5A A36C, 0.608.
Consider C5A A36U, for which the yeast fitness stood at 0.678.
Next, C4U G39U: 0.834.
Next, C4U G12A A20G C22U U35A A45C: not above 0.5; C4U U8A U13C U35C C46A: not above 0.5.
In the case of C5A A36G A42C A43U it was not above 0.5; in that of C5A U16A A45G G50A, 0.529; in that of C5A C24U A37G A40G A42U C49U G67C A70G, not above 0.5.
C5G A14U A43U U54C: the yeast fitness came out at 0.666.
Next, C4U U8A G48A C55U: not above 0.5.
Next, C4U G17C C49A: 0.55.
As for C4U G12A U16A G51A U54A, the yeast fitness was not above 0.5.
Consider C4U U16A A40C C55U C61A C66A, for which the yeast fitness was found to be 0.528.
Turning to C5A G39A U47A C55U G67A A69G, the yeast fitness is not above 0.5.
Next, C4U G25A C34G G52U: not above 0.5; C4U U13C C33U A65G: 0.617.
Turning to C5A C29U A45C, the yeast fitness came out at 0.546.
Next, C4U U26C A36C A37G U64A A70C: not above 0.5.
Next, C4U G39C C46G C49G: not above 0.5; C4U U7G G56C C60G C66U: not above 0.5; C5A G18C G48C A65C: not above 0.5.
In the case of C4U U35C it was 0.715; in that of C4U U35A, 0.659; in that of C5A A69U, 0.917.
Consider C5A C60G C61G, for which the yeast fitness worked out at 0.544.
In the case of C5G A21G G51A it was 0.617.
In the case of C5A C30A G44A it was 0.584.
For C5A U26A A40G G58C G67U, the yeast fitness amounted to 0.56.
Next, C5A G51C G63C A65C A70U: not above 0.5.
In the case of C5A G17A C46A C55A it was not above 0.5; in that of C5A C29G A43G, not above 0.5; in that of C4U G12A G39C G44A A57U, not above 0.5.
In the case of C5A G23C C62U A69U, the yeast fitness was not above 0.5.
Next, C5A C22U C49A C62U: not above 0.5; C5G A14C C29A C31G: 0.529.
Next, C4U U8A C33U A36U A65C: not above 0.5; C4U U19C A37U C62A: not above 0.5.
Next, C5A C62U: 0.954.
With C5G A20U C30U, the yeast fitness was not above 0.5.
Consider C5A A36U G39A A45G G63U, for which the yeast fitness is not above 0.5.
On to C5G A14C G23C G38A G58C A70G, for which the yeast fitness is 0.545.
Next, C4U U26G: 0.912.
Next, C5A A20G G39C G52A: 0.593; C5G A20G C62U C66G: 0.663; C5G A20C U54A: 0.616.
In the case of C5G A14C U16A C30U G38C G41C C46G it was not above 0.5; in that of C5A U8C A20G C34G A43U C66U, not above 0.5.
Consider C5G A21G G41A, for which the yeast fitness is 0.503.
Next, C5A C46A G56C G68A A70G: not above 0.5.
